From ChEMBL document CHEMBL2311499, “Synthesis, antiproliferative activity and tubulin targeting effect of acridinone and dioxophenothiazine derivatives” (Eur J Med Chem, 2013)
One block for each molecule: values may come before it. Active and inactive are the calls of the source. No cut-off for these calls is given here.

Assays:
DU-145 = assay: Antiproliferative activity against human DU145 cells after 72 hrs by MTT assay; format: functional, cell-based; conditions: DU-145, 72 h
How it was run: (§1)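 MTT viability readout. Cells were seeded at (1.6–1.8) × 10⁴ per well in medium with 10% FBS. After 72 h they were serum-deprived, then treated next day with a range of concentrations. MTT (4 mg/mL) was added for 4 h at 37 °C, 5% CO₂, followed by SDS/HCl lysis and absorbance at 570 nm. IC50 is the concentration giving 50% inhibition of proliferation relative to untreated controls.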

PC-3 = assay: Antiproliferative activity against human PC3 cells after 72 hrs by MTT assay; format: functional, cell-based; conditions: PC-3, 72 h; how it was run: as §1
HL-60 [1] = assay: Cell cycle arrest in human HL60 cells assessed as accumulation at S phase at 5 uM after 24 hrs flow cytometry; format: functional
How it was run: (§2)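 Flow cytometry: 2.5–4 × 10⁵ cells were seeded in 6-well plates, grown 24 h, then treated for 24 h. Floating and adherent cells were pooled and fixed in cold 70% ethanol for 24 h. Results are reported as the percentage of cells in sub-G1, G1, S and G2 phases.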

HT-29 [2] = assay: Cell cycle arrest in human HT-29 cells assessed as accumulation at S phase at 5 uM after 24 hrs flow cytometry; format: functional; how it was run: as §2
HL-60 [3] = assay: Cell cycle arrest in human HL60 cells assessed as accumulation at sub-G1 phase at 5 uM after 24 hrs flow cytometry; format: functional; how it was run: as §2
HL-60 [4] = assay: Cell cycle arrest in human HL60 cells assessed as accumulation at sub-G1 phase at 0.5 uM after 24 hrs flow cytometry; format: functional; how it was run: as §2
HL-60 [5] = assay: Cell cycle arrest in human HL60 cells assessed as accumulation at G2 phase at 5 uM after 24 hrs flow cytometry; format: functional; how it was run: as §2
HT-29 [6] = assay: Cell cycle arrest in human HT-29 cells assessed as accumulation at S phase at 0.5 uM after 24 hrs flow cytometry; format: functional; how it was run: as §2
HT-29 [7] = assay: Cell cycle arrest in human HT-29 cells assessed as accumulation at G1 phase at 5 uM after 24 hrs flow cytometry; format: functional; how it was run: as §2
HL-60 [8] = assay: Cell cycle arrest in human HL60 cells assessed as accumulation at G1 phase at 5 uM after 24 hrs flow cytometry; format: functional; how it was run: as §2
CAL-33 [9] = assay: Antiproliferative activity against human CAL33 cells after 72 hrs by MTT assay; format: functional, cell-based; conditions: CAL-33, 72 h; how it was run: as §1
HT-29 [10] = assay: Antiproliferative activity against human HT-29 cells after 72 hrs by MTT assay; format: functional, cell-based; conditions: HT-29, 72 h
How it was run: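 HT29 cells were seeded at (1.6–1.8) × 10⁴ per well in medium with 10% FBS, serum-starved after 72 h, and treated the following day for 72 h. Viability was read by MTT (4 mg/mL, 4 h, 37 °C, 5% CO₂) with SDS/HCl solubilisation and absorbance at 570 nm. IC50 is the concentration giving 50% inhibition of proliferation relative to untreated controls.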

HL-60 [11] = assay: Cell cycle arrest in human HL60 cells assessed as accumulation at G1 phase at 0.5 uM after 24 hrs flow cytometry; format: functional; how it was run: as §2
HL-60 [12] = assay: Cell cycle arrest in human HL60 cells assessed as accumulation at S phase at 0.5 uM after 24 hrs flow cytometry; format: functional; how it was run: as §2
[13] = Inhibition of bovine tubulin polymerization after 1 hr; design: species or system Bos taurus
HT-29 [14] = assay: Cell cycle arrest in human HT-29 cells assessed as accumulation at sub-G1 phase at 5 uM after 24 hrs flow cytometry; format: functional; how it was run: as §2
HT-29 [15] = assay: Cell cycle arrest in human HT-29 cells assessed as accumulation at G1 phase at 0.5 uM after 24 hrs flow cytometry; format: functional; how it was run: as §2
[16] = molecular target: DNA topoisomerase 2-alpha (Homo sapiens) (UniProt P11388); assay: Inhibition of human topoisomerase 2-mediated supercoiled plasmid DNA cleavage at 50 uM after 30 min by agarose gel electrophoresis
Sequence of DNA topoisomerase 2-alpha (Homo sapiens) (P11388 whole entry): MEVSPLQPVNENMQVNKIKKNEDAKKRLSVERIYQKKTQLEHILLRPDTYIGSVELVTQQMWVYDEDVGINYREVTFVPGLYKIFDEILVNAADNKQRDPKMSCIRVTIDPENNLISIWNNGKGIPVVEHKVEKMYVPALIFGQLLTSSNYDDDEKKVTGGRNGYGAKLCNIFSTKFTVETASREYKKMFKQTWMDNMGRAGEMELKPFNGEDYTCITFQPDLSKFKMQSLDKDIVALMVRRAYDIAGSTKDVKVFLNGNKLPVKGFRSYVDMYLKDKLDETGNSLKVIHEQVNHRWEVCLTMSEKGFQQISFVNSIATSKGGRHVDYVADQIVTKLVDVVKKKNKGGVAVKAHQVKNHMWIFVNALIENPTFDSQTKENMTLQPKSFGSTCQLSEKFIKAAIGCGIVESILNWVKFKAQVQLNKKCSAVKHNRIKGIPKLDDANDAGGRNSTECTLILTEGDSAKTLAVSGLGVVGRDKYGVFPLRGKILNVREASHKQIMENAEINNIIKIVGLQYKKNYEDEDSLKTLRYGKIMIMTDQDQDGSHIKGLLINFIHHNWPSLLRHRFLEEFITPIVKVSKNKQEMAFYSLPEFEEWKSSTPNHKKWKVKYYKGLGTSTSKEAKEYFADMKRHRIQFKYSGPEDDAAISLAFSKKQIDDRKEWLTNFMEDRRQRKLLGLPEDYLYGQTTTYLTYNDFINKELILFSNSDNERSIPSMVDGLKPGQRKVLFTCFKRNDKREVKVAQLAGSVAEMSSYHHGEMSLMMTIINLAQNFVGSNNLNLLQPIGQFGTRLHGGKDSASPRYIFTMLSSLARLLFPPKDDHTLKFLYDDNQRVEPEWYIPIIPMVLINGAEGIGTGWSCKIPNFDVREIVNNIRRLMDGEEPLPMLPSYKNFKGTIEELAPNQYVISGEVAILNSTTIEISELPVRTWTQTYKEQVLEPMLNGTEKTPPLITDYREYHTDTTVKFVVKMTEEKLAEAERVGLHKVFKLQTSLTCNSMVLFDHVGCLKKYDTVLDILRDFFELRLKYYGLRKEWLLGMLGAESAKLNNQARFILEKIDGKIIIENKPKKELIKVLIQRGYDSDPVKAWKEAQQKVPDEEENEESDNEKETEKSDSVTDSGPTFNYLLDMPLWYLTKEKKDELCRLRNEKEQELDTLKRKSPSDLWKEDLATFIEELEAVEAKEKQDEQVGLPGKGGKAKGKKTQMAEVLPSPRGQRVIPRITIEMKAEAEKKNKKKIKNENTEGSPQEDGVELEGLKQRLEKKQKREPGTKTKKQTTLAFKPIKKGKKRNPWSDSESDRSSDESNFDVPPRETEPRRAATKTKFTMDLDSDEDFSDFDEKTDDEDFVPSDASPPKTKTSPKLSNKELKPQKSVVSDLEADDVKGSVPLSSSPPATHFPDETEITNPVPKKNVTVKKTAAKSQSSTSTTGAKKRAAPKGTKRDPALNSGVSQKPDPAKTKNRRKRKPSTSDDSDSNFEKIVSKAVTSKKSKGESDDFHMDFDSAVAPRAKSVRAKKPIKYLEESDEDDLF

HT-29 [17] = assay: Cell cycle arrest in human HT-29 cells assessed as accumulation at sub-G1 phase at 0.5 uM after 24 hrs flow cytometry; format: functional; how it was run: as §2
CAL-33 [18] = assay: Cell cycle arrest in human CAL33 cells assessed as accumulation at G2 phase at 0.5 uM after 24 hrs flow cytometry
HL-60 [19] = assay: Antiproliferative activity against human HL60 cells after 72 hrs by MTT assay; format: functional, cell-based; conditions: HL-60, 72 h; how it was run: as §1
HT-29 [20] = assay: Cell cycle arrest in human HT-29 cells assessed as accumulation at G2 phase at 5 uM after 24 hrs flow cytometry; format: functional; how it was run: as §2
HL-60 [21] = assay: Cell cycle arrest in human HL60 cells assessed as accumulation at G2 phase at 0.5 uM after 24 hrs flow cytometry; format: functional; how it was run: as §2
HT-29 [22] = assay: Cell cycle arrest in human HT-29 cells assessed as accumulation at G2 phase at 0.5 uM after 24 hrs flow cytometry; format: functional; how it was run: as §2
CAL-33 [23] = assay: Cell cycle arrest in human CAL33 cells assessed as accumulation at G1 phase at 0.5 uM after 24 hrs flow cytometry; format: functional; how it was run: as §2
CAL-33 [24] = assay: Cell cycle arrest in human CAL33 cells assessed as accumulation at sub-G1 phase at 0.5 uM after 24 hrs flow cytometry; format: functional; how it was run: as §2
CAL-33 [25] = assay: Cell cycle arrest in human CAL33 cells assessed as accumulation at S phase at 0.5 uM after 24 hrs flow cytometry; format: functional; how it was run: as §2
CAL-33 [26] = assay: Cell cycle arrest in human CAL33 cells assessed as accumulation at G2 phase at 0.5 uM after 24 hrs flow cytometry; format: functional; how it was run: as §2
CAL-33 [27] = assay: Cell cycle arrest in human CAL33 cells assessed as accumulation at sub-G1 phase at 5 uM after 24 hrs flow cytometry; format: functional; how it was run: as §2
CAL-33 [28] = assay: Cell cycle arrest in human CAL33 cells assessed as accumulation at G2 phase at 5 uM after 24 hrs flow cytometry; format: functional; how it was run: as §2
CAL-33 [29] = assay: Cell cycle arrest in human CAL33 cells assessed as accumulation at S phase at 5 uM after 24 hrs flow cytometry; format: functional; how it was run: as §2
CAL-33 [30] = assay: Cell cycle arrest in human CAL33 cells assessed as accumulation at G1 phase at 5 uM after 24 hrs flow cytometry; format: functional; how it was run: as §2

- IC50 (DU-145): 810 nM
- IC50 (PC-3): > 50000 nM
- IC50 (HT-29 [10]): 870 nM
- IC50 [13]: > 10000 nM
- inhibition [16]: Active
- IC50 (HL-60 [19]): 1650 nM
Structure (SMILES): COc1ccc(CCc2cccc3c2Nc2ccccc2S3(=O)=O)cc1
- Activity (HL-60 [1]): 24.77%
- Activity (HT-29 [2]): 2.46%
- Activity (HL-60 [3]): 34.12%
- Activity (HL-60 [4]): 8.22%
- Activity (HL-60 [5]): 14.77%
- Activity (HT-29 [6]): 8.63%
- Activity (HT-29 [7]): 8.63%
- Activity (HL-60 [8]): 26.83%
- IC50 (CAL-33 [9]): 627 nM
- Activity (HL-60 [11]): 57.66%
- Activity (HL-60 [12]): 21.83%
- Activity (HT-29 [14]): 0.47%
- Activity (HT-29 [15]): 73.56%
- Activity (HT-29 [17]): 1.63%
- Activity (CAL-33 [18]): 15.95%
- Activity (HT-29 [20]): 87.92%
- Activity (HL-60 [21]): 12.4%

Structure (SMILES): CCC1=C[C@@H]2CN(C1)Cc1c([nH]c3ccccc13)[C@@](C(=O)OC)(c1cc3c(cc1OC)N(C)[C@H]1[C@@](O)(C(=O)OC)[C@H](OC(C)=O)[C@]4(CC)C=CCN5CC[C@]31[C@@H]54)C2 [VINORELBINE]
- Activity (HT-29 [22]): 72.85%
- Activity (HT-29 [6]): 3.41%
- Activity (CAL-33 [23]): 9.96%
- Activity (CAL-33 [24]): 24.44%
- Activity (CAL-33 [25]): 17.62%
- Activity (HT-29 [15]): 21.42%
- Activity (HT-29 [17]): 1.39%
- Activity (CAL-33 [26]): 72.8%

- IC50 (HT-29 [10]): 12000 nM
- IC50 [13]: 510 nM
Structure (SMILES): COc1ccc(CCc2cccc3c(=O)c4ccccc4[nH]c23)cc1O

- IC50 (HT-29 [10]): > 50000 nM
- IC50 [13]: > 10000 nM
Structure (SMILES): O=c1c2ccccc2[nH]c2c(CCc3ccc(O)c(O)c3)cccc12

- IC50 (DU-145): 50 nM
- IC50 (PC-3): 750 nM
- IC50 (HT-29 [10]): 51 nM
- IC50 [13]: > 10000 nM
- inhibition [16]: Active
- IC50 (HL-60 [19]): 100 nM
Structure (SMILES): COc1ccc(CCc2cccc3c(=O)c4ccccc4[nH]c23)cc1
- Activity (CAL-33 [27]): 22.73%
- Activity (CAL-33 [28]): 35.16%
- Activity (HT-29 [22]): 81.81%
- Activity (HL-60 [1]): 26.55%
- Activity (HT-29 [2]): 4.6%
- Activity (HL-60 [3]): 34.34%
- Activity (HL-60 [4]): 37.16%
- Activity (HL-60 [5]): 15.2%
- Activity (HT-29 [6]): 2.75%
- Activity (CAL-33 [23]): 4%
- Activity (HT-29 [7]): 21.11%
- Activity (HL-60 [8]): 24.4%
- Activity (CAL-33 [24]): 9.84%
- IC50 (CAL-33 [9]): 37 nM
- Activity (HL-60 [11]): 25.15%
- Activity (CAL-33 [25]): 28.46%
- Activity (HL-60 [12]): 18.5%
- Activity (HT-29 [14]): 0.83%
- Activity (HT-29 [15]): 14.55%
- Activity (HT-29 [17]): 0.65%
- Activity (CAL-33 [29]): 33.12%
- Activity (CAL-33 [26]): 57.42%
- Activity (CAL-33 [30]): 8.35%
- Activity (HT-29 [20]): 73.1%
- Activity (HL-60 [21]): 19.58%

- IC50 (HT-29 [10]): > 100000 nM
- IC50 [13]: > 10000 nM
Structure (SMILES): O=S1(=O)c2ccccc2Nc2c(CCc3ccc(O)c(O)c3)cccc21

- IC50 (HT-29 [10]): > 50000 nM
- IC50 [13]: > 10000 nM
Structure (SMILES): COc1ccc(CCc2cccc3c(=O)c4ccccc4[nH]c23)cc1OC

- IC50 (HT-29 [10]): 210 nM
- IC50 [13]: 2200 nM
Structure (SMILES): COc1ccc(S(=O)(=O)Nc2cccnc2Nc2ccc(O)cc2)cc1 [ABT-751]

Structure (SMILES): CC(=O)O[C@@]12CO[C@@H]1C[C@H](O)[C@@]1(C)C(=O)[C@H](O)C3=C(C)[C@@H](OC(=O)[C@H](O)[C@@H](NC(=O)OC(C)(C)C)c4ccccc4)C[C@@](O)([C@@H](OC(=O)c4ccccc4)[C@H]21)C3(C)C.O.O.O [DOCETAXEL]
- Activity (HT-29 [22]): 88.24%
- Activity (HT-29 [6]): 2.76%
- Activity (CAL-33 [23]): 4.99%
- Activity (CAL-33 [24]): 17.11%
- Activity (CAL-33 [25]): 15.41%
- Activity (HT-29 [15]): 7.85%
- Activity (HT-29 [17]): 0.86%
- Activity (CAL-33 [26]): 88.2%

- IC50 (DU-145): > 100000 nM
- IC50 (PC-3): > 100000 nM
- IC50 (HT-29 [10]): > 100000 nM
- IC50 [13]: > 10000 nM
- inhibition [16]: Active
- IC50 (HL-60 [19]): > 50000 nM
Structure (SMILES): COc1cc(CCc2cccc3c(=O)c4ccccc4[nH]c23)cc(OC)c1OC
- IC50 (CAL-33 [9]): > 100000 nM

Structure (SMILES): CC[C@]1(O)C[C@H]2CN(CCc3c([nH]c4ccccc34)[C@@](C(=O)OC)(c3cc4c(cc3OC)N(C=O)[C@H]3[C@@](O)(C(=O)OC)[C@H](OC(C)=O)[C@]5(CC)C=CCN6CC[C@]43[C@@H]65)C2)C1 [VINCRISTINE]
- Activity (HT-29 [22]): 72.53%
- Activity (HT-29 [6]): 4.65%
- Activity (CAL-33 [23]): 14.29%
- Activity (CAL-33 [24]): 20.5%
- Activity (CAL-33 [25]): 17.13%
- Activity (HT-29 [15]): 16.43%
- Activity (HT-29 [17]): 5.97%
- Activity (CAL-33 [26]): 72.5%

- IC50 (HT-29 [10]): 7200 nM
- IC50 [13]: 1250 nM
Structure (SMILES): COc1ccc(CCc2cccc3c2Nc2ccccc2S3(=O)=O)cc1O

- IC50 (HT-29 [10]): > 100000 nM
- IC50 [13]: > 10000 nM
Structure (SMILES): COc1cc(CCc2cccc3c2Nc2ccccc2S3(=O)=O)cc(OC)c1OC

- IC50 (DU-145): 17 nM
- IC50 (PC-3): 475 nM
- IC50 (HT-29 [10]): 24 nM
- IC50 [13]: 2400 nM
Structure (SMILES): COc1ccc(CCN2C=CC=C3C2=Nc2ccccc2OS3(=O)=O)cc1

- IC50 (HT-29 [10]): > 50000 nM
- IC50 [13]: > 10000 nM
Structure (SMILES): COc1ccc(CCc2cccc3c2Nc2ccccc2S3(=O)=O)cc1OC
